Experimental data: ChEMBL document CHEMBL1143012, “Synthesis and pharmacological in vitro and in vivo evaluations of novel triazole derivatives as ligands of the ghrelin receptor. 1” (J Med Chem, 2007)
Square brackets hold non-standard residues; d marks the D form. Peptide text beside a SMILES is read from it. dTrp(2-Me) = Cc1[nH]c2ccccc2c1C[C@@H](N)C(=O)O

What was measured:
[1] = biological target: T1, Growth hormone secretagogue receptor type 1 (Homo sapiens, UniProt Q92847); experiment: Antagonist activity at human GHS1a receptor expressed in CHO cells assessed as inhibition of ghrelin-induced intracellular calcium mobilization; format: functional, cell-based
Summary of the method: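 Calcium flux (Fluo-4AM, ex 485/em 525 nm) in CHO cells transiently expressing hGHS-R1a. Antagonist inhibition curves against 0.1 µM ghrelin give IC50; Kb by Cheng-Prusoff, with Schild analysis of ghrelin EC50 shifts for pA2 and exact Kb. Signal as percentage of 10 µM ghrelin response; duplicates, at least three experiments.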

[2] = biological target: T1, Growth hormone secretagogue receptor type 1; experiment: Activity at human GHS1a receptor expressed in CHO cells assessed as intracellular calcium mobilization relative to 0.1 uM ghrelin; format: functional, cell-based
[3] = biological target: T1, Growth hormone secretagogue receptor type 1; experiment: Displacement of [125I-His9]ghrelin from human GHS1a receptor expressed in LLC PK1 cells; format: cell-based
Summary of the method: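 Membranes from LLC PK-1 cells transiently electroporated with hGHS-R1a (harvested about 48 h), 10 µg protein, incubated 60 min at 25 °C with 60 pM 125I-His9-ghrelin in Tris pH 7.3/MgCl2/EDTA/bacitracin buffer. Filtered, washed, gamma counted; nonspecific binding with 10 µM ghrelin. Triplicates, at least three experiments.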

[4] = biological target: T1, Growth hormone secretagogue receptor type 1; experiment: Agonist activity at human GHS1a receptor expressed in CHO cells assessed as induction of intracellular calcium mobilization; format: functional, cell-based; details: for Activity: filed as partial agonist
Summary of the method: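 CHO cells transiently expressing hGHS-R1a via electroporation, Fluo-4AM loaded (1 µM, 1 h, 37 °C), calcium fluorescence read 60 s at ex 485/em 525 nm. EC50 from agonist dose-response curves, response as percentage of maximal signal from 10 µM ghrelin; triplicates, means of at least three experiments.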

Rattus norvegicus [5] = experiment: Stimulation of cumulative food intake in Sprague-Dawley rat at 160 ug/kg, sc at 6 hrs relative to 80 ug/kg hexarelin; format: functional
Summary of the method: (§1)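 Male Sprague-Dawley rats (125-150 g), singly housed and trained, given compound sc alone (cumulative food intake as g/100 g body weight, weighed hourly to 6 h); percentage variation calculated as (compound minus hexarelin 80 µg/kg intake)/hexarelin intake at 6 h. Mean ± SEM, ANOVA with Dunnett's test.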

Rattus norvegicus [6] = experiment: Stimulation of cumulative food intake per 100 g body weight in Sprague-Dawley rat at 160 ug/kg, sc at 6 hrs; format: functional; summary of the method: as §1
Rattus norvegicus [7] = experiment: Inhibition of hexarelin-stimulated cumulative food intake in Sprague-Dawley rat at 160 ug/kg, sc at 6 hrs; format: functional
Summary of the method: (§2)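 Male Sprague-Dawley rats (125-150 g), singly housed, acclimated and trained. Compound given sc at 0, 20, 80, 160 or 320 µg/kg at -10 min, then hexarelin 80 µg/kg sc at time 0. Food weighed hourly for 6 h, normalized as g/100 g body weight; 7-8 determinations, one-way ANOVA with Dunnett's test.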

Rattus norvegicus [8] = experiment: Effect on growth hormone secretion in Sprague-Dawley rat at 160 ug/kg, sc; format: functional
Summary of the method: (§3)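 Male 10-day-old Sprague-Dawley pups (~25 g), groups of eight, separated from dams 1 h before. Compounds in DMSO diluted with saline, sc; hexarelin 80 µg/kg, test compound 160 µg/kg; with combined treatment compound given 10 min before hexarelin. Killed 15 min later; plasma GH by rat GH enzyme immunoassay, ng/mL.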

Rattus norvegicus [9] = experiment: Inhibition of hexarelin-stimulated cumulative food intake in Sprague-Dawley rat at 80 ug/kg, sc at 6 hrs; format: functional; summary of the method: as §2
Rattus norvegicus [10] = experiment: Inhibition of hexarelin-stimulated cumulative food intake in Sprague-Dawley rat at 20 ug/kg, sc at 6 hrs; format: functional; summary of the method: as §2
Rattus norvegicus [11] = experiment: Inhibition of hexarelin-stimulated cumulative food intake in Sprague-Dawley rat at 320 ug/kg, sc at 6 hrs; format: functional; summary of the method: as §2
Rattus norvegicus [12] = experiment: Effect on growth hormone secretion in Sprague-Dawley rat at 80 ug/kg, sc; format: functional; summary of the method: as §3
Rattus norvegicus [13] = experiment: Stimulation of cumulative food intake in Sprague-Dawley rat at 80 ug/kg, sc at 6 hrs; format: functional; summary of the method: as §1

T1 sequence (Q92847 whole entry): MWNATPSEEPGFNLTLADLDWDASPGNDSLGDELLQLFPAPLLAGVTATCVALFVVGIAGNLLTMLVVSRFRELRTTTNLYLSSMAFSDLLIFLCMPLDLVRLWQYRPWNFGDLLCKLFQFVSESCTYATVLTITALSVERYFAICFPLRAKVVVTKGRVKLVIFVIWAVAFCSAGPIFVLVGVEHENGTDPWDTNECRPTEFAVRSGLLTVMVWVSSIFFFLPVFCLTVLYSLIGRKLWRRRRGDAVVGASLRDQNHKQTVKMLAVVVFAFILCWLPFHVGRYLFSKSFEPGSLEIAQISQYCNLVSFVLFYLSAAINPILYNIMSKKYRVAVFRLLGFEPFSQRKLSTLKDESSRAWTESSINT

SMILES | Activity [2] | IC50 [3] | Activity (Rattus norvegicus [5]) | Activity (Rattus norvegicus [6]) | further results
COc1ccccc1Cn1c(Cc2ccccc2)nnc1[C@@H](Cc1c[nH]c2ccccc12)NC(=O)C(C)(C)N | 66% | 410 nM |  |  | Activity ([1]; filed as partial agonist): Partial agonist
CC(C)(N)C(=O)N[C@H](Cc1c[nH]c2ccccc12)c1nnc(CCc2c[nH]c3ccccc23)n1CCc1c[nH]c2ccccc12 | 82% | 150 nM | -25% | 0.27 g | Activity [4]: Partial agonist
Cc1[nH]c2ccccc2c1C[C@@H](NC(=O)[C@@H](N)Cc1c[nH]cn1)C(=O)N[C@@H](C)C(=O)N[C@@H](Cc1c[nH]c2ccccc12)C(=O)N[C@H](Cc1ccccc1)C(=O)N[C@@H](CCCCN)C(N)=O [EXAMORELIN] (H-H[dTrp(2-Me)]AW[dF]K-NH2) |  |  |  |  | Activity (Rattus norvegicus [12]): 170 ng/mL; Activity (Rattus norvegicus [13]): 1.01 g
COc1cc(Cn2c(CCc3ccccc3)nnc2[C@@H](Cc2c[nH]c3ccccc23)NC(=O)C(C)(C)N)cc(OC)c1 | 0% | > 1000 nM |  |  | Activity ([1]; filed as antagonist): Antagonist
COc1ccc(Cn2c(CCCc3ccccc3)nnc2[C@@H](Cc2c[nH]c3ccccc23)NC(=O)C(C)(C)N)cc1 | 0% |  |  |  | Kb [1]: 14 nM
COc1ccc(Cn2c(CCc3ccccc3)nnc2[C@@H](Cc2c[nH]c3ccccc23)NC(=O)C(C)(C)N)c(OC)c1 | 0% | 60 nM |  |  | Kb [1]: 17 nM
COc1ccc(Cn2c(Cc3c[nH]c4ccccc34)nnc2[C@@H](Cc2c[nH]c3ccccc23)NC(=O)C(C)(C)N)cc1 | 0% | 660 nM |  |  | Activity ([1]; filed as antagonist): Antagonist
COc1ccc(Cn2c(CCc3c[nH]c4ccccc34)nnc2[C@@H](Cc2c[nH]c3ccccc23)NC(=O)C(C)(C)N)c(OC)c1 | 0% | 108 nM | -63% | 0.06 g | Kb [1]: 14 nM
COc1ccc(Cn2c(Cc3ccccc3)nnc2[C@@H](Cc2c[nH]c3ccccc23)NC(=O)C(C)(C)N)cc1 | 0% | 121 nM | -31% | 0.17 g | Activity ([1]; filed as antagonist): Antagonist
COc1ccccc1Cn1c(CCc2c[nH]c3ccccc23)nnc1[C@@H](Cc1c[nH]c2ccccc12)NC(=O)C(C)(C)N | 50% |  |  |  | Activity ([1]; filed as partial agonist): Partial agonist
COc1ccc(Cn2c(Cc3ccccc3)nnc2[C@@H](Cc2c[nH]c3ccccc23)NC(=O)C(C)(C)N)c(OC)c1 | 0% | 560 nM |  |  | Activity ([1]; filed as antagonist): Antagonist
COc1ccc(Cn2c(CCCc3c[nH]c4ccccc34)nnc2[C@@H](Cc2c[nH]c3ccccc23)NC(=O)C(C)(C)N)cc1 | 0% | 145 nM |  |  | Kb [1]: 12 nM

Now from value to compound, other results behind:

Activity [2] | IC50 [3] | SMILES | Activity (Rattus norvegicus [5]) | Activity (Rattus norvegicus [6]) | further results
85% | 14 nM | CC(C)(N)C(=O)N[C@H](Cc1c[nH]c2ccccc12)c1nnc(CCCc2c[nH]c3ccccc23)n1CCc1c[nH]c2ccccc12 | 54% | 0.22 g | EC50 [4]: 140 nM
30% | 33 nM | CC(C)(N)C(=O)N[C@H](Cc1c[nH]c2ccccc12)c1nnc(CCCc2c[nH]c3ccccc23)n1Cc1ccccc1 | -97% | 0.01 g | Activity (Rattus norvegicus [7]): 0.25 g; Activity (Rattus norvegicus [8]): 13 ng/mL; Activity (Rattus norvegicus [9]): 0.25 g; Activity (Rattus norvegicus [10]): 0.46 g; Activity (Rattus norvegicus [11]): 0.08 g; EC50 [4]: 49 nM
18% | 11 nM | CC(C)(N)C(=O)N[C@H](Cc1c[nH]c2ccccc12)c1nnc(CCCc2c[nH]c3ccccc23)n1CCc1ccccc1 | -21% | 0.75 g | EC50 [4]: 15 nM
0% | 11 nM | COc1ccc(Cn2c(CCc3ccccc3)nnc2[C@@H](Cc2c[nH]c3ccccc23)NC(=O)C(C)(C)N)cc1 | -10% | 0.2 g | Kb [1]: 5 nM
28% | 55 nM | CC(C)(N)C(=O)N[C@H](Cc1c[nH]c2ccccc12)c1nnc(CCc2c[nH]c3ccccc23)n1Cc1ccc(Cl)c(Cl)c1 | -45% | 0.41 g | Activity [4]: Partial agonist
16% | 21 nM | Cc1ccc(Cn2c(CCCc3ccccc3)nnc2[C@@H](Cc2c[nH]c3ccccc23)NC(=O)C(C)(C)N)cc1 | -55% | 0.74 g | EC50 [4]: 12 nM
